Reference: ChEMBL document CHEMBL1949557, “Discovery of INCB3284, a Potent, Selective, and Orally Bioavailable hCCR2 Antagonist” (ACS Med Chem Lett, 2011)
Activity calls are given as the source filed them. The rule behind the calls is not given here.

Legend:
[1] = AUC in chimpanzee at 4 mg/kg, po; type: ADME, organism-based, Pan troglodytes; parameters: dose 4 mg/kg, route oral; details: plasma
Summary of the method: (§1)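 Pharmacokinetics run in rats, dogs, cynomolgus monkeys and chimpanzees, with two animals per species for the iv arm and two per species for the oral arm. Parameters were derived per species and route: CL, Vss and T1/2 from iv dosing; Cmax, Tmax, AUC, T1/2 and F% from oral dosing. Values are reported as mean ± spread.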

[2] = molecular target: C-C chemokine receptor type 2 (Homo sapiens, UniProt P41597); test: Inhibition of human CCR2-mediated Erk phosphorylation
[3] = Oral bioavailability in cynomolgus monkey at 30 mg/kg; type: ADME, organism-based, Macaca fascicularis; details: in vivo; summary of the method: as §1
[4] = molecular target: T1, C-X-C chemokine receptor type 5 (Homo sapiens) (UniProt P32302); test: Inhibition of CXCR5 at 1 uM
T1 sequence (whole entry): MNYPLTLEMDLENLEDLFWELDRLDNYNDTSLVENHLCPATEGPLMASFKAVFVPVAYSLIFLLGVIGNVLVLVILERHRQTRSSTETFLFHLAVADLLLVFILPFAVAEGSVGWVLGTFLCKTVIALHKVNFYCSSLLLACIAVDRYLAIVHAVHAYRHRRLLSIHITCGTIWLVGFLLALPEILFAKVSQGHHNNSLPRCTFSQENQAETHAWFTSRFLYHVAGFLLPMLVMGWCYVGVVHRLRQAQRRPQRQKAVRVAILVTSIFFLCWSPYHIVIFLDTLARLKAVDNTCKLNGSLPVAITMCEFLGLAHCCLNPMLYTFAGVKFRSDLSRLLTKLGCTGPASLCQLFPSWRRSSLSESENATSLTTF
Summary of the method: (§2)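 Cerep selectivity panel of over 50 ion channels, transporters, chemokine receptors and other GPCRs. Single test concentration of 1 μM, scored for significant inhibition.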

[5] = molecular target: Cytochrome P450 2C9 (Homo sapiens, UniProt P11712); test: Inhibition of CYP2C9; type: ADME
[6] = Oral bioavailability in chimpanzee at 4 mg/kg; type: ADME, organism-based, Pan troglodytes; details: in vivo; summary of the method: as §1
[7] = Cmax in cynomolgus monkey at 30 mg/kg, po; type: ADME, organism-based, Macaca fascicularis; parameters: dose 30 mg/kg, route oral; details: in vivo; summary of the method: as §1
[8] = Induction of cytochrome P450 up to 10 uM by luminometric luciferase assay; type: ADME
[9] = system: Rattus norvegicus; test: Oral bioavailability in rat at 10 mg/kg; type: ADME, organism-based; details: in vivo; summary of the method: as §1
[10] = system: Rattus norvegicus; test: AUC in rat at 10 mg/kg, po; type: ADME, organism-based, Plasma; parameters: dose 10 mg/kg, route oral; details: in vivo; summary of the method: as §1
[11] = AUC in dog at 30 mg/kg, po; type: ADME, organism-based, Canis lupus familiaris; parameters: dose 30 mg/kg, route oral; details: plasma; summary of the method: as §1
[12] = Clearance in dog at 5 mg/kg, iv; type: ADME, organism-based, Canis lupus familiaris; parameters: dose 5 mg/kg, route intravenous; details: in vivo; summary of the method: as §1
[13] = Oral bioavailability in dog at 30 mg/kg; type: ADME, organism-based, Canis lupus familiaris; details: in vivo; summary of the method: as §1
[14] = Half life in rat at 5 mg/kg, iv; type: ADME, organism-based; parameters: dose 5 mg/kg, route intravenous; details: in vivo; summary of the method: as §1
[15] = Half life in cynomolgus monkey at 5 mg/kg, iv; type: ADME, organism-based, Macaca fascicularis; parameters: dose 5 mg/kg, route intravenous; details: in vivo; summary of the method: as §1
[16] = Tmax in chimpanzee at 4 mg/kg, po; type: ADME, organism-based, Pan troglodytes; parameters: dose 4 mg/kg, route oral; details: in vivo; summary of the method: as §1
[17] = molecular target: Cytochrome P450 2C19 (Homo sapiens, UniProt P33261); test: Inhibition of CYP2C19; type: ADME
[18] = molecular target: T2, C-X-C chemokine receptor type 3 (Homo sapiens) (UniProt P49682); test: Inhibition of CXCR3 at 1 uM; summary of the method: as §2
T2 sequence (whole entry): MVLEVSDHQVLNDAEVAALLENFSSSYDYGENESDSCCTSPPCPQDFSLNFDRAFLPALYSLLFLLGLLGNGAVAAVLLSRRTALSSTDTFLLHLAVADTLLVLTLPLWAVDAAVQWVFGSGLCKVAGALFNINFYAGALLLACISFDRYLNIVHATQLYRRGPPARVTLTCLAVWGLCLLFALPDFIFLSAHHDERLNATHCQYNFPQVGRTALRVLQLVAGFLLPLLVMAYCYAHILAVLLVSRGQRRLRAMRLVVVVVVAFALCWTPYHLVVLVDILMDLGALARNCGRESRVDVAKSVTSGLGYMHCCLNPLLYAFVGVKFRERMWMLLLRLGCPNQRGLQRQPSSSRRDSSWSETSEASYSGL

[19] = Clearance in cynomolgus monkey at 5 mg/kg, iv; type: ADME, organism-based, Macaca fascicularis; parameters: dose 5 mg/kg, route intravenous; details: in vivo; summary of the method: as §1
[20] = molecular target: C-C chemokine receptor type 5 (Homo sapiens) (UniProt P51681); test: Inhibition of CCR5 at 1 uM; summary of the method: as §2
[21] = Half life in chimpanzee at 1 mg/kg, iv; type: ADME, organism-based, Pan troglodytes; parameters: dose 1 mg/kg, route intravenous; details: in vivo; summary of the method: as §1
[22] = molecular target: T3, C-C chemokine receptor type 3 (Homo sapiens) (UniProt P51677); test: Inhibition of CCR3 at 1 uM; summary of the method: as §2
T3 sequence (whole entry): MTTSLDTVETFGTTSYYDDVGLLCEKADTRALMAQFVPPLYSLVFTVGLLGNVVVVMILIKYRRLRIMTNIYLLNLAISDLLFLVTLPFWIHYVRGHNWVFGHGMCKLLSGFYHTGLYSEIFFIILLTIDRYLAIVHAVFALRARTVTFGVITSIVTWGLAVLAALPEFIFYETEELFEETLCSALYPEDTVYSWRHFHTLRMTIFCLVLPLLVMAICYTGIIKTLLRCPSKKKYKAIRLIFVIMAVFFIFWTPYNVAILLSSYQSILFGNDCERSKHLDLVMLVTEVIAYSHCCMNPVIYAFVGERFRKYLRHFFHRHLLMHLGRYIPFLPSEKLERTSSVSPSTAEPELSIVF

[23] = Half life in rat at 10 mg/kg, po; type: ADME, organism-based; parameters: dose 10 mg/kg, route oral; details: in vivo; summary of the method: as §1
[24] = molecular target: T4, Cytochrome P450 1A2 (Homo sapiens, UniProt P05177); test: Inhibition of CYP1A2; type: ADME
T4 sequence (P05177 whole entry): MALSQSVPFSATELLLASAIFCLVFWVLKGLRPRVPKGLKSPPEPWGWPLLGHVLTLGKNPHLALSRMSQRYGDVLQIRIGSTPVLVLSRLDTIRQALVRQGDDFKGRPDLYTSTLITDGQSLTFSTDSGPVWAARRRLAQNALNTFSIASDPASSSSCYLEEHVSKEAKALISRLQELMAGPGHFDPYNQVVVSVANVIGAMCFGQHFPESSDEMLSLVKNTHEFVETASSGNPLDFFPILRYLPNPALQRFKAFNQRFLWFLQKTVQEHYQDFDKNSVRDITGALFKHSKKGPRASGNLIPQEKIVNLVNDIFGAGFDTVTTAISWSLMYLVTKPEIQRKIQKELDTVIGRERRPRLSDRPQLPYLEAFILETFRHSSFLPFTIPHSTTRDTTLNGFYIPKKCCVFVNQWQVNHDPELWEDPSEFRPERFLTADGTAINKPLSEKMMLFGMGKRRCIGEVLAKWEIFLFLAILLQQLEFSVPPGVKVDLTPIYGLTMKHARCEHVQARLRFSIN

Sequence of Cytochrome P450 2C19 (P33261 whole entry): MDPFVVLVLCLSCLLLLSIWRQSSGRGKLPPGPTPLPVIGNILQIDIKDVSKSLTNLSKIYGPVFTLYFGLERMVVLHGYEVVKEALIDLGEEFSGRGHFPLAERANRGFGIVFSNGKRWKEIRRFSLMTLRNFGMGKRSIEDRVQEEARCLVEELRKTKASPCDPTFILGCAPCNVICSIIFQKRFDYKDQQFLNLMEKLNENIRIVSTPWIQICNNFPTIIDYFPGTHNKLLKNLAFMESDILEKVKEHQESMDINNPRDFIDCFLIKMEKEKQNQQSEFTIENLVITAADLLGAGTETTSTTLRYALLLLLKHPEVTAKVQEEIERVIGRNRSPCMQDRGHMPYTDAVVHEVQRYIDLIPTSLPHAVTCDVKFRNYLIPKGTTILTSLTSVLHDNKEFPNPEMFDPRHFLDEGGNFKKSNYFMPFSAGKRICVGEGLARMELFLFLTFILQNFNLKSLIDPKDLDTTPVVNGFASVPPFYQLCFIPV
Sequence of Cytochrome P450 2C9 (P11712 whole entry): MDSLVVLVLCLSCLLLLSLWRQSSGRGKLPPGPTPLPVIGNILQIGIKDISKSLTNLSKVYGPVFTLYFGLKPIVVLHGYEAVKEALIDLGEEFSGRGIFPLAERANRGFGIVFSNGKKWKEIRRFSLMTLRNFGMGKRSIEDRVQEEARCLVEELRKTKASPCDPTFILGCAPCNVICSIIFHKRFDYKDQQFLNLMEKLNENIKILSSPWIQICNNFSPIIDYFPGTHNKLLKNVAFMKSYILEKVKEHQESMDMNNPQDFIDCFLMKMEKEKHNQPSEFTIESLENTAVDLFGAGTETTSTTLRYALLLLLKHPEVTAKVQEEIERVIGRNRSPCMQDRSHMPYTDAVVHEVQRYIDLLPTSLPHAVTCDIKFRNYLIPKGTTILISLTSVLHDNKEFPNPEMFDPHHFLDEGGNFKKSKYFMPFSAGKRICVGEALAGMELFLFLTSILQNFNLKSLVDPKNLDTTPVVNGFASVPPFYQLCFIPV
Sequence of C-C chemokine receptor type 5 (Homo sapiens) (P51681 whole entry, looked up): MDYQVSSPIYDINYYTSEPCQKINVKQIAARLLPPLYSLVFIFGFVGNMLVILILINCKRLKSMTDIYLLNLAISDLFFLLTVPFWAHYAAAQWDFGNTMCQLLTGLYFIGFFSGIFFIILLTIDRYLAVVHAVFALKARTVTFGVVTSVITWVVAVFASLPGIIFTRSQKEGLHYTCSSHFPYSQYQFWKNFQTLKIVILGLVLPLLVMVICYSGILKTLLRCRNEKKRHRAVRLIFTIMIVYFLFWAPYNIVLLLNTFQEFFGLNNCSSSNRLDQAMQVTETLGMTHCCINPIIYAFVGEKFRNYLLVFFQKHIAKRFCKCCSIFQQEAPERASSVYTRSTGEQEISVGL
Sequence of C-C chemokine receptor type 2 (P41597 whole entry): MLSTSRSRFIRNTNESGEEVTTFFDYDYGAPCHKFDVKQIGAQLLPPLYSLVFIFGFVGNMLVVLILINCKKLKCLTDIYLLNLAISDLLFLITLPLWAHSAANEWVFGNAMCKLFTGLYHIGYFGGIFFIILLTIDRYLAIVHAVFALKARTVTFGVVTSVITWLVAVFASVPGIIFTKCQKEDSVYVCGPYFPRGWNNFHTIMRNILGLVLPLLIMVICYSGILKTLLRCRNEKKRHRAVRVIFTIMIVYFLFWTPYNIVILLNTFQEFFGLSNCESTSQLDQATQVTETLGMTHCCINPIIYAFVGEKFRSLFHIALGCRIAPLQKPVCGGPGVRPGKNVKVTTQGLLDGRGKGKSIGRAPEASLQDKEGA

`COc1ccc([C@]2(O)CC[C@H](N3CC[C@@H](NC(=O)CNC(=O)c4cccc(C(F)(F)F)c4)C3)CC2)cn1.CS(=O)(=O)O` showed an AUC [1] of 4.94 µM·h, an IC50 [2] of 0.0026 µM and a bioavailability [3] of 13%. For the same molecule, the inhibition [4] was “inactive”, the IC50 [5] was greater than 25 µM and the bioavailability [6] was 23%. The Cmax [7] was 2630 nM, the Activity [8] was “Not Active” and the F [9] was 20%. For the same molecule, the AUC [10] was 3.657 µM·h, the AUC [11] was 33.3 µM·h and the clearance [12] was 9.5 mL/min/kg. For the same molecule, the bioavailability [13] was 31%, the half-life [14] was 2.8 h and the half-life [15] was 2.2 h. For the same molecule, the Tmax [16] was 2 h, the IC50 [17] was greater than 25 µM and the inhibition [18] was “inactive”. For the same molecule, the clearance [19] was 13.7 mL/min/kg, the inhibition [20] was “inactive” and the half-life [21] was 3.8 h. For the same molecule, the inhibition [22] was “inactive”, the half-life [23] was 2.9 h and the IC50 [24] was greater than 25 µM.
